Measurements taken from ChEMBL document CHEMBL2057177, “Analogues of fenarimol are potent inhibitors of Trypanosoma cruzi and are efficacious in a murine model of Chagas disease” (J Med Chem, 2012).
In brackets after ≈: the same amount, converted by molar mass. Activity calls are given as the source filed them. No cut-off for these calls is given here.

What was measured:
[1] = tested on: Trypanosoma cruzi; assay: Antitrypanosomal activity against trypomastigotes of Trypanosoma cruzi Tulahuen expressing the beta- galactosidase gene infected rat L6 cells after 96 hrs; format: functional, organism-based; settings: L6, 96 h
Method in brief: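 Tulahuén trypomastigotes expressing β-galactosidase, maintained by serial passage in L6 cells. L6 cells seeded and left 24 h at 37 °C, 5% CO2, then infected at MOI 3 for 48 h. Compound exposure 96 h, benznidazole control. CPRG with 0.3% Nonidet P-40 added, absorbance at 530 nm after 4−6 h. IC50 taken from % inhibition curve; mean of at least two assays.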

[2] = tested on: L6; assay: Cytotoxicity against rat L6 cells after 72 hrs by Alamar Blue assay; format: cell-based; settings: L6, 72 h
Method in brief: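 L6 rat skeletal myoblasts in RPMI 1640 with 10% FBS. Exposed to compound for 72 h, seven-point serial dilutions in triplicate. Alamar Blue read at 570 and 630 nm. IC50 is the mean of at least two assays; podophyllotoxin used as control.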

[3] = Kinetic solubility of the compound at pH 6.5 by nephelometric analysis; format: physicochemical; settings: buffer, read-out: Kinetic_solubility
[4] = target: CYP3A4/5 (Homo sapiens, UniProt P08684+P20815); assay: Inhibition of CYP3A4/5 in human liver microsomes; format: ADME, Microsome
[5] = Plasma concentration in Swiss mouse at 20 mg/kg, po after 1 hr; format: ADME, organism-based; design: dose 20 mg/kg, route oral
Method in brief: (§1)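 Nonfasted male Swiss outbred mice (23.8–39.9 g), fed throughout. Dosed by oral gavage as solution or suspension in aqueous vehicle. Plasma assayed by LC-MS against blank-plasma standards after acetonitrile precipitation; LLOQ 0.001–0.015 μM.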

[6] = Plasma concentration in Swiss mouse at 20 mg/kg, po after 8 hrs; format: ADME, organism-based; design: dose 20 mg/kg, route oral; method in brief: as §1
[7] = Plasma concentration in Swiss mouse at 20 mg/kg, po after 24 hrs; format: ADME, organism-based; design: dose 20 mg/kg, route oral
[8] = Plasma concentration in Swiss mouse at 100 mg/kg, po after 1 hr; format: ADME, organism-based; design: dose 100 mg/kg, route oral
Method in brief: (§2)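 Nonfasted male Swiss Outbred mice weighing 23.8−39.9 g, with food and water freely available, dosed by oral gavage as an aqueous solution or suspension. Plasma proteins precipitated with acetonitrile and compound quantified by LC-MS against standards made in blank mouse plasma. Lower limit of quantitation 0.001−0.015 μM.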

[9] = Plasma concentration in Swiss mouse at 100 mg/kg, po after 8 hrs; format: ADME, organism-based; design: dose 100 mg/kg, route oral; method in brief: as §2
[10] = tested on: Trypanosoma cruzi; assay: Antitrypanosomal activity against trypomastigotes of Trypanosoma cruzi Tulahuen infected in Swiss mouse model of chagas disease assessed as decrease in parasite level in blood at 100 mg/kg, po administered 8 day after post infection qd for 20 days; format: functional; design: scale not given: the % may be the effect or the level left
[11] = tested on: Trypanosoma cruzi; assay: Antitrypanosomal activity against trypomastigotes of Trypanosoma cruzi Tulahuen infected in Swiss mouse model of chagas disease assessed as increase in host survival at 100 mg/kg, po administered 8 day after post infection qd for 20 days; format: functional, organism-based; design: dose 100 mg/kg
[12] = tested on: Trypanosoma cruzi; assay: Antitrypanosomal activity against trypomastigotes of Trypanosoma cruzi Tulahuen infected immunosuppressed Swiss mouse assessed as level of parasite in blood at 20 mg/kg, po administered 8 day after post infection qd for 20 days measured after 3 cycles of immunosuppression; format: functional, organism-based; design: dose 20 mg/kg
[13] = tested on: Trypanosoma cruzi; assay: Antitrypanosomal activity against trypomastigotes of Trypanosoma cruzi Tulahuen infected immunosuppressed Swiss mouse assessed as level of parasite in blood at 100 mg/kg, po administered 8 day after post infection qd for 20 days measured after 3 cycles of immunosuppression; format: functional, organism-based; design: dose 100 mg/kg

SMILES | IC50 [1] [nM] | IC50 [2] [nM] | other results
OC(c1ccc(Cl)cc1)(c1ccc(Cl)cc1)c1cccnc1 | 95 |  | 
OC(c1ccc(C(F)(F)F)cc1)(c1ccc(C(F)(F)F)cc1)c1cccnc1 | 15 |  | 
Clc1ccc(C(c2ccc(Cl)cc2)c2cncnc2)cc1 | 683 |  | 
OC(c1ccc(Cl)cc1)(c1ccc(Cl)cc1)c1cncnc1 | 220 |  | 
Clc1ccc(C(c2ccc(Cl)cc2)c2cccnc2)cc1 | 80 | 84700 | 
OC(c1ccc(Cl)cc1)(c1cccnc1)c1ccccc1Cl (racemic) |  |  | solubility kinetic [3]: 3.1 µg/mL (≈ 9.39 µM); IC50 [4]: 600 nM
Cc1ccccc1C(O)(c1ccc(Cl)cc1)c1cccnc1 (racemic) |  | 82000 | 
OC(c1ccc(Cl)cc1)(c1cccnc1)c1ccc(Br)cc1F (racemic) | 26 | 79200 | 
OC(c1ccc(Cl)cc1)(c1cccnc1)c1ccc(Cl)cc1F (racemic) | 10 | 59400 | solubility kinetic [3]: 1.6 µg/mL (≈ 4.6 µM); IC50 [4]: 900 nM
[O-][n+]1cncc(C(O)(c2ccc(Cl)cc2)c2ccccc2Cl)c1 (racemic) |  | > 100000 | 
COC(c1ccc(Cl)cc1)(c1cccnc1)c1ccccc1Cl (racemic) | 90 | 58700 | 
OC(c1ccc(Cl)cc1)(c1ncccn1)c1ccccc1Cl (racemic) |  | > 100000 | 
CC(C)CNC(c1ccc(Cl)cc1)(c1cccnc1)c1ccccc1Cl (racemic) | 606 |  | 
OC(c1ccc(Cl)cc1)(c1cccnc1)c1nccs1 (racemic) |  | > 100000 | 
OC(c1cccnc1)(c1cccs1)c1ccc(Cl)cc1F (racemic) | 5 | > 100000 | 
OC(c1ccc(Cl)cc1)(c1ccncn1)c1ccccc1Cl (racemic) |  | > 100000 | 
CS(=O)(=O)Nc1ccc(C(O)(c2ccc(Cl)cc2)c2cccnc2)cc1 (racemic) | 30 | > 100000 | 
CN(C)c1ccc(C(O)(c2ccc(C(F)(F)F)cc2)c2cccnc2)cc1 (racemic) | 6 |  | 
OC(c1ccc(Cl)cc1)(c1cccnc1)c1cnc(Cl)s1 (racemic) |  | > 100000 | 
NC(=O)c1ccc(C(O)(c2ccc(C(F)(F)F)cc2)c2cccnc2)cc1 (racemic) |  | > 100000 | 
COc1ccc(C(O)(c2ccc(Cl)cc2)c2cccnc2)cc1 (racemic) | 40 |  | 

SMILES | IC50 [1] [nM] | IC50 [2] [nM] | other results
OC(c1ccc(Cl)cc1)(c1cccnc1)c1ccsc1 (racemic) |  | > 100000 | 
CC(C)c1ccc(C(O)(c2ccc(C(F)(F)F)cc2)c2cccnc2)cc1 (racemic) | 2 | 56300 | 
CC(C)Oc1ccc(C(O)(c2ccc(C(F)(F)F)cc2)c2cccnc2)cc1 (racemic) | 4 |  | solubility kinetic [3]: 1.6 µg/mL (≈ 4.13 µM); IC50 [4]: 1400 nM
NC(=O)c1cccc(C(O)(c2cccnc2)c2ccc(Cl)cc2F)c1 (racemic) | 25 | > 100000 | solubility kinetic [3]: 50 µg/mL (≈ 140 µM); IC50 [4]: 3900 nM; concentration at 1 h [5]: 10500 nM; concentration at 8 h [6]: 440 nM; concentration at 24 h [7]: 6 nM
CC(C)C(=O)Nc1ncc(C(O)(c2ccc(Cl)cc2)c2cccnc2)s1 (racemic) | 21 |  | 
OC(c1ccc(Cl)cc1)(c1ccc(C(F)(F)F)cc1)c1cccnc1 (racemic) | 8 |  | 
OC(c1ccc(Cl)cc1)(c1cccnc1)c1ccccc1Br (racemic) | 70 |  | 
CC(C)Oc1ccc(C(O)(c2cccnc2)c2cnc(Cl)nc2)cc1 (racemic) | 304 | > 100000 | 
OC(c1ccc(Br)cc1)(c1ccc(C(F)(F)F)cc1)c1cccnc1 (racemic) | 20 |  | 
CC(C)Oc1ccc(C(O)(c2ccc(Cl)cc2)c2cccnc2)cc1 (racemic) | 2 |  | solubility kinetic [3]: 1.6 µg/mL (≈ 4.52 µM); IC50 [4]: 1900 nM; concentration at 1 h [8]: 9600 nM; concentration at 8 h [9]: 600 nM
CC(C)Oc1ccccc1C(O)(c1ccc(Cl)cc1)c1cccnc1 (racemic) |  | 48300 | 
NC(=O)c1cccc(C(O)(c2ccc(C(F)(F)F)cc2)c2cccnc2)c1 (racemic) | 70 | > 100000 | 
OC(c1ccc(Cl)cc1)(c1cccnc1)c1cncnc1 (racemic) |  | > 100000 | solubility kinetic [3]: > 100 µg/mL; IC50 [4]: 5000 nM; concentration at 1 h [5]: 300 nM; concentration at 8 h [6]: < 2 nM
COc1cccc(C(O)(c2ccc(Cl)cc2)c2cccnc2)c1 (racemic) | 60 |  | 
OC(c1ccc(Cl)cc1)(c1cccnc1)c1ccc(F)cc1F (racemic) | 16 |  | 
NC(c1ccc(Cl)cc1)(c1cccnc1)c1ccccc1Cl (racemic) | 90 |  | 
N#Cc1ccc(C(O)(c2ccc(Cl)cc2)c2cccnc2)c(F)c1 (racemic) |  | > 100000 | 
OC(c1ccc(Cl)cc1)(c1cccnc1)c1ccccc1F (racemic) | 35 | > 100000 | 
CC(C)Oc1ncc(C(O)(c2ccc(Cl)cc2)c2cccnc2)cn1 (racemic) | 60 | > 100000 | 
OC(c1ccc(Cl)cc1)(c1cncnc1)c1ccccc1F (racemic) |  | > 100000 | 
N#CC(c1ccc(Cl)cc1)(c1cccnc1)c1ccccc1Cl (racemic) | 50 |  | 

SMILES | IC50 [1] [nM] | IC50 [2] [nM] | other results
N#Cc1ccc(C(O)(c2ccc(Cl)cc2)c2cccnc2)cc1 (racemic) | 70 | > 100000 | 
Cc1ccc(C(O)(c2ccc(OC(C)C)cc2)c2cccnc2)c(F)c1 (racemic) | 3 |  | 
N#Cc1ccc(C(O)(c2ccc(C(F)(F)F)cc2)c2cccnc2)c(F)c1 (racemic) | 2 |  | solubility kinetic [3]: 6.3 µg/mL (≈ 16.9 µM); IC50 [4]: 4100 nM; concentration at 1 h [5]: 1400 nM; concentration at 8 h [6]: 300 nM; concentration at 24 h [7]: 50 nM
OC(c1ccc(C(F)(F)F)cc1)(c1cccnc1)c1ccc(Cl)cc1F (racemic) | 2 | > 100000 | solubility kinetic [3]: < 1.6 µg/mL; IC50 [4]: 1400 nM; concentration at 1 h [5]: 1240 nM; concentration at 8 h [6]: 230 nM; concentration at 24 h [7]: 3 nM
OC(c1ccc(Cl)cc1)(c1ccccn1)c1ccccc1Cl (racemic) | 27000 | > 100000 | 
Clc1ccc(C(c2cncnc2)c2ccccc2Cl)cc1 (racemic) |  | > 100000 | 
OC(c1ccc(Cl)cc1)(c1cccnc1)c1cncs1 (racemic) |  | > 100000 | 
OC(c1ccc(Cl)cc1)(c1cccnc1)c1ccccc1C(F)(F)F (racemic) | 120 |  | 
OC(c1ccc(Cl)cc1)(c1cnccn1)c1ccccc1Cl (racemic) |  | > 100000 | 
Cc1ccc(C(O)(c2ccc(Cl)cc2)c2cncnc2)cc1 (racemic) | 24 |  | 
OC(c1ccc(C(F)(F)F)cc1)(c1cccnc1)c1cc2ccccc2s1 (racemic) | 20 |  | 
CC(C)Oc1ccc(C(O)(c2cccnc2)c2ccc(Cl)cc2F)cc1 (racemic) | 1 |  | solubility kinetic [3]: 1.6 µg/mL (≈ 4.3 µM); IC50 [4]: 1100 nM
OC(c1ccc(Cl)cc1)(c1cccnc1)c1cccc(F)c1 (racemic) | 100 | 66000 | 
N#Cc1cccc(C(O)(c2ccc(Cl)cc2)c2cccnc2)c1 (racemic) |  | > 100000 | 
CC(C)Oc1cccc(C(O)(c2ccc(Cl)cc2)c2cccnc2)c1 (racemic) | 82 | 67600 | 
CC(C)Oc1ccc(C(O)(c2ccc(Cl)cc2)c2cccnc2)c(F)c1 (racemic) | 26 | 58200 | 
Nc1ncc(C(O)(c2ccc(Cl)cc2)c2cccnc2)s1 (racemic) | 260 | 56000 | 
OC(c1ccc(Cl)cc1)(c1ccc(C(F)(F)F)cc1)c1cncnc1 (racemic) | 197 | 66800 | 
OC(c1ccc(Cl)cc1)(c1cncnc1)c1cccc(F)c1 (racemic) |  | > 100000 | 
OC(c1ccc(Cl)cc1)(c1cccnc1)c1cccc(C(F)(F)F)c1 (racemic) | 70 |  | 
O=C(Cn1ccnc1[N+](=O)[O-])NCc1ccccc1 [BENZNIDAZOLE] |  |  | Activity [10]: >99%; Activity [11]: Active; Activity [12]: Active; Activity [13]: Active
